Results reported in ChEMBL document CHEMBL4052614, “Novel 3',5'-diprenylated chalcones inhibited the proliferation of cancer cells in vitro by inducing cell apoptosis and arresting cell cycle phase” (Eur J Med Chem, 2017).
Activity calls are given as the source filed them. No cut-off for these calls is given here.

What was measured:
MDA-MB-231 = test: Growth inhibition of human MDA-MB-231 cells at 5 umol/L after 48 hrs by MTT assay relative to control; type: functional; conditions: for inhibition of growth at 5 µM: MDA-MB-231, 48 h, read-out: GI
Method in brief: (§1)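 Cells kept in DMEM/10% FBS at 37 °C, 5% CO2, seeded at 4×10^3–8×10^3 cells/well, 24 h attachment, then 48 h with compound at 5 µmol/L. MTT (5 mg/mL solution) added for 4 h at 37 °C, formazan taken up in DMSO, A490 read. Percent inhibition as mean ± SD of three independent experiments. Doxorubicin as positive control.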

HEL [1] = test: Growth inhibition of HEL cells at 5 umol/L after 48 hrs by MTT assay relative to control; type: functional; conditions: Homo sapiens; for inhibition of growth at 5 µM: read-out: GI; method in brief: as §1
PC-3 [2] = test: Growth inhibition of human PC3 cells at 5 umol/L after 48 hrs by MTT assay relative to control; type: functional; conditions: for inhibition of growth at 5 µM: PC-3, 48 h, read-out: GI; method in brief: as §1
K562 [3] = test: Growth inhibition of human K562 cells at 5 umol/L after 48 hrs by MTT assay relative to control; type: functional; conditions: for inhibition of growth at 5 µM: K562, 48 h, read-out: GI; method in brief: as §1
HEL [4] = test: Cytotoxicity against HEL cells after 48 hrs by MTT assay; type: functional, cell-based; conditions: Homo sapiens
Method in brief: (§2)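 Cells kept in DMEM/10% FBS at 37 °C, 5% CO2, seeded at 4×10^3–8×10^3 cells/well and left 24 h to adhere. Exposed 48 h to a range of concentrations. MTT (5 mg/mL solution) added for 4 h at 37 °C, formazan dissolved in DMSO, absorbance read at 490 nm. IC50 derived from concentration–inhibition relation. Doxorubicin as positive control.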

K562 [5] = test: Cytotoxicity against human K562 cells after 48 hrs by MTT assay; type: functional, cell-based; conditions: K562, 48 h; method in brief: as §2
PC-3 [6] = test: Cytotoxicity against human PC3 cells after 48 hrs by MTT assay; type: functional, cell-based; conditions: PC-3, 48 h; method in brief: as §2
HEL [7] = test: Induction of apoptosis in HEL cells assessed as early apoptotic cells at 5 umol/L after 48 hrs by annexin V-FITC/propidium iodide staining based flow cytometry (reference value: 2.6 to 4.2%); type: functional, Homo sapiens
HEL [8] = test: Induction of apoptosis in HEL cells assessed as late apoptotic cells at 10 umol/L after 48 hrs by annexin V-FITC/propidium iodide staining based flow cytometry (reference value: 1.6%); type: functional, Homo sapiens
HEL [9] = test: Induction of apoptosis in HEL cells assessed as late apoptotic cells at 5 umol/L after 48 hrs by annexin V-FITC/propidium iodide staining based flow cytometry (reference value: 1.6 to 3.3%); type: functional, Homo sapiens
HEL [10] = test: Induction of apoptosis in HEL cells assessed as necrotic cells at 10 umol/L after 48 hrs by annexin V-FITC/propidium iodide staining based flow cytometry (reference value: 0.3%); type: functional, Homo sapiens
HEL [11] = test: Cell cycle arrest in HEL cells assessed as decrease in G2 phase accumulation at 5 umol/L after 48 hrs by propidium iodide staining based flow cytometric method; type: functional; conditions: Homo sapiens
Method in brief: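 Cells grown in DMEM with 10% FBS and penicillin/streptomycin at 37 °C, 5% CO2, and passaged at least 3 times after thawing. Treated 48 h at 5 µmol/L, DMSO-treated controls. Harvested by trypsin, PBS-washed, fixed in ice-cold ethanol, blocked 1 h at 4 °C in 5% BSA/PBS, RNase 1 µg/mL 30 min at 37 °C, PI 20 µg/mL final. Phase percentages read from PI histograms. Mean ± SD, three independent experiments.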

HEL [12] = test: Induction of morphological changes in HEL cells assessed as reduction in cell number at 5 umol/L after 48 hrs by inverted fluorescence microscopic analysis; type: functional, cell-based; conditions: Homo sapiens
Method in brief: (§3)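 Cells cultured in DMEM/10% FBS at 37 °C, 5% CO2. Exposed 48 h to 5 µmol/L compound alongside DMSO controls. Morphology (cell number, rounding, spacing, apoptotic bodies, spindle shape) observed under an inverted microscope with CCD camera.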

HEL [13] = test: Induction of morphological changes in HEL cells assessed as formation of apoptotic bodies at 5 umol/L after 48 hrs by inverted fluorescence microscopic analysis; type: functional, cell-based; conditions: Homo sapiens; method in brief: as §3
HEL [14] = test: Induction of apoptosis in HEL cells assessed as viable cells at 10 umol/L after 48 hrs by annexin V-FITC/propidium iodide staining based flow cytometry (reference value: 94%); type: functional; conditions: Homo sapiens, read-out: Activity
HEL [15] = test: Induction of apoptosis in HEL cells assessed as viable cells at 5 umol/L after 48 hrs by annexin V-FITC/propidium iodide staining based flow cytometry (reference value: 93.1 to 94%); type: functional; conditions: Homo sapiens, read-out: Activity
HEL [16] = test: Induction of apoptosis in HEL cells assessed as early apoptotic cells at 10 umol/L after 48 hrs by annexin V-FITC/propidium iodide staining based flow cytometry (reference value: 4.2%); type: functional, Homo sapiens
HEL [17] = test: Induction of apoptosis in HEL cells assessed as necrotic cells at 5 umol/L after 48 hrs by annexin V-FITC/propidium iodide staining based flow cytometry (reference value: 0.3 to 1%); type: functional, Homo sapiens

| SMILES | inhibition of growth at 5 µM (MDA-MB-231) | growth inhibition (GI) (HEL [1]) | inhibition of growth at 5 µM (PC-3 [2]) | inhibition of growth at 5 µM (K562 [3]) | inhibition of growth at 5 µM (HEL [1]) | growth inhibition (GI) (K562 [3]) | other results |
| --- | --- | --- | --- | --- | --- | --- | --- |
| COc1cc(/C=C/C(=O)c2cc(CC=C(C)C)c(OC)c(CC=C(C)C)c2O)ccc1OC(=O)c1ccc(C)s1 | 19.6% | inactive | 19.2% | 6.3% |  |  |  |
| COc1ccc(/C=C/C(=O)c2cc(CC=C(C)C)c(OC)c(CC=C(C)C)c2O)cc1Cl | 26.5% |  | 31.8% | 31.9% | 11.7% |  |  |
| COc1cc(/C=C/C(=O)c2cc(CC=C(C)C)c(OC)c(CC=C(C)C)c2O)cc(OC)c1OC | 26.2% |  | 15% |  | 23.6% | inactive |  |
| CCOc1cc(/C=C/C(=O)c2cc(CC=C(C)C)c(OC)c(CC=C(C)C)c2O)ccc1OC(=O)c1cccs1 | 7.4% |  | 21.4% |  | 4% | inactive |  |
| COc1cc(/C=C/C(=O)c2cc(CC=C(C)C)c(OC)c(CC=C(C)C)c2O)ccc1OC(=O)c1cccnc1 |  |  | 23% |  | 5.7% | inactive | growth inhibition (GI) (MDA-MB-231): inactive |
| COc1cc(/C=C/C(=O)c2cc(CC=C(C)C)c(OC)c(CC=C(C)C)c2O)ccc1O | 19.3% |  | 26% |  | 22.2% | inactive |  |
| COc1ccc(/C=C/C(=O)c2cc(CC=C(C)C)c(OC)c(CC=C(C)C)c2O)cc1F | 12.1% |  |  | 19.3% | 12.3% |  | growth inhibition (GI) (PC-3 [2]): inactive |
| COc1c(CC=C(C)C)cc(C(=O)/C=C/c2cccn2C)c(O)c1CC=C(C)C | 33.8% | inactive | 11.7% | 9.9% |  |  |  |
| CCOc1cc(/C=C/C(=O)c2cc(CC=C(C)C)c(OC)c(CC=C(C)C)c2O)ccc1OCOC | 29.9% |  | 13.1% |  | 6.3% | inactive |  |
| COCOc1ccc(/C=C/C(=O)c2cc(CC=C(C)C)c(OC)c(CC=C(C)C)c2O)cc1OC | 14% | inactive | 17.3% | 3.9% |  |  |  |
| COc1cc(/C=C/C(=O)c2cc(CC=C(C)C)c(OC)c(CC=C(C)C)c2O)ccc1OC(=O)Cc1cc2ccccc2[nH]1 | 28.3% | inactive | 29.9% |  |  | inactive |  |
| CCOc1cc(/C=C/C(=O)c2cc(CC=C(C)C)c(OC)c(CC=C(C)C)c2O)ccc1OC(=O)/C=C/c1ccncc1 |  | inactive | 13.5% |  |  | inactive | growth inhibition (GI) (MDA-MB-231): inactive |
| COc1ccc(/C=C/C(=O)c2cc(CC=C(C)C)c(OC)c(CC=C(C)C)c2O)cc1 | 14.5% |  | 24.6% | 32% | 29.5% |  |  |
| CCOc1cc(/C=C/C(=O)c2cc(CC=C(C)C)c(OC)c(CC=C(C)C)c2O)ccc1OC(=O)c1ccc(Cl)s1 |  | inactive | 34.3% |  |  | inactive | growth inhibition (GI) (MDA-MB-231): inactive |
| C=CCOc1ccc(/C=C/C(=O)c2cc(CC=C(C)C)c(OC)c(CC=C(C)C)c2O)cc1OCC | 27.7% | inactive | 13.4% |  |  | inactive |  |
| COc1ccc(/C=C/C(=O)c2cc(CC=C(C)C)c(OC)c(CC=C(C)C)c2O)cc1OC | 19% | inactive | 10.6% | 7.5% |  |  |  |
| CCOc1cc(/C=C/C(=O)c2cc(CC=C(C)C)c(OC)c(CC=C(C)C)c2O)ccc1O | 33.5% |  | 25.6% | 10.2% | 12.7% |  |  |
| COc1ccc(/C=C/C(=O)c2cc(CC=C(C)C)c(OC)c(CC=C(C)C)c2O)cc1Br | 30.2% | inactive | 20.9% | 18.9% |  |  |  |
| COc1cccc2c1C(=O)c1c(O)c3c(c(O)c1C2=O)C[C@@](O)(C(=O)CO)C[C@@H]3O[C@H]1C[C@H](N)[C@H](O)[C@H](C)O1 [DOXORUBICIN] | 87.1% |  | 89.7% | 90.6% | 89.2% |  | IC50 (HEL [4]): 2.13 µM; IC50 (K562 [5]): 2.41 µM; IC50 (PC-3 [6]): 2.63 µM |
| CCOc1cc(/C=C/C(=O)c2cc(CC=C(C)C)c(OC)c(CC=C(C)C)c2O)ccc1OC(=O)c1ccco1 |  | inactive | 12.7% |  |  | inactive | growth inhibition (GI) (MDA-MB-231): inactive |
| COc1c(CC=C(C)C)cc(C(=O)/C=C/c2ccc(N(C)C)cc2)c(O)c1CC=C(C)C | 21.5% | inactive | 11.6% |  |  | inactive |  |
| COc1cc(/C=C/C(=O)c2cc(CC=C(C)C)c(OC)c(CC=C(C)C)c2O)ccc1OC(=O)c1ccc(N(C)C)cc1 | 38.5% | inactive | 36.5% | 8.1% |  |  |  |
| COc1ccc(/C=C/C(=O)c2cc(CC=C(C)C)c(OC)c(CC=C(C)C)c2O)cc1[N+](=O)[O-] | 23.4% |  | 21.2% | 23% | 85.4% |  | Activity (HEL [7]): 5.3%; Activity (HEL [8]): 47.6%; Activity (HEL [4]): Dose-dependent effect; IC50 (HEL [4]): 4.35 µM; Activity (HEL [9]): 3.9%; Activity (HEL [10]): 10.1%; Activity (HEL [11]): Active; Activity (HEL [12]): Active; Activity (HEL [13]): inactive; viability at 10 µM (HEL [14]): 30.6%; viability at 5 µM (HEL [15]): 90%; Activity (HEL [16]): 11.6%; Activity (HEL [17]): 0.8% |
